High-throughput results from PubChem.
RGS4 block – inhibitors of human RGS4 | 310,000 tested, 0.45% active | B-score at 10 µM | P49798 | AID 463165 | HEK293 M3R/RGS4 inducible, Fluo-4 calcium flux; stronger effect = higher value; triggered by carbachol at its EC20;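 active = B-score, a plate-corrected calcium signal, over three deviations above library mean, with baseline fluorescence within five deviations of library mean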;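 also: RGS4 expression induced by doxycycline in cells with stable M3 receptor; B-score is computed from the integrated fluorescence ratio over baseline after carbachol; higher B-score means a larger calcium signal and so more RGS4 inhibition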
Target sequence (P49798 whole entry, looked up): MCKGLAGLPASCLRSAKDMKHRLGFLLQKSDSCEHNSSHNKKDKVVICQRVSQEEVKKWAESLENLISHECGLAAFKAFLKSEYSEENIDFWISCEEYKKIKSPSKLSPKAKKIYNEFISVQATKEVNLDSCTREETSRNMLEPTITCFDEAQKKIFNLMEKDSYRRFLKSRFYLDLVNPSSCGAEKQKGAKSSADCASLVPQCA
MrgX1 antagonist – human MrgX1 receptor antagonism, primary screen. Q96LB2. MRGX1-HEK293 calcium flux, Fluo-4, BAM8-22 antagonism; stronger effect = lower value. B-score at 10 µM. 310,000 tested, 1.3% active. AID 588676;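 active = calcium-response B-score plate-corrected more than 3 library SD below zero, starting fluorescence within 5 deviations, no agonist response on first addition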;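 also: peak minus trough fluorescence over baseline after final BAM8-22 challenge near maximal dose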
Target sequence (Q96LB2 whole entry, looked up): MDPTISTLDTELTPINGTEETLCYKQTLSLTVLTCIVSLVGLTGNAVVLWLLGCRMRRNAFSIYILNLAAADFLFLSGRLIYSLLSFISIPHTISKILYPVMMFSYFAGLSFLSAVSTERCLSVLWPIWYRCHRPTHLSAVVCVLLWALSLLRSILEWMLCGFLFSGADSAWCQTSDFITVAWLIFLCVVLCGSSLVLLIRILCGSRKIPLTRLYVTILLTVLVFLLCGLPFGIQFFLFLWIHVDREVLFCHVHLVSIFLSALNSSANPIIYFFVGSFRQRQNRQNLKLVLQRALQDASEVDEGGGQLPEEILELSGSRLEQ
MrgX1 PAM – human MrgX1 positive allosteric modulation, primary screen | MrgX1-HEK293, Fluo-4 calcium flux, FDSS; stronger effect = higher value | Q96LB2 | 310,000 tested, 0.63% active | B-score at 10 µM;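 active = plate-corrected calcium response at least 3 library SD above typical, normal starting fluorescence, not activating the receptor alone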;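 also: compound read alongside a low EC10 to EC30 dose of BAM8-22 agonist; peak minus trough fluorescence over baseline measured at the second addition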
MrgX1 agonist – human MrgX1 receptor agonism, primary screen; B-score at 10 µM; Q96LB2; MrgX1-HEK293 cells, Fluo-4 calcium fluorescence, agonist mode; stronger effect = higher value; 310,000 tested, 0.44% active;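 active = calcium response B-score plate-corrected fluorescence ratio at least 3 library SD, with starting fluorescence B-score inside 5 SD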
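Assay system: MrgX1-expressing HEK293 cells / Amount: fifteen thousand cells per well / Doses: test compound in the initial addition of three / Timing: cells plated overnight, dye loaded 0.5 h 37 °C, 0.5 h room temperature / Technique: kinetic calcium dye fluorescence, Fluo-4 NW / Control set: positive and negative controls per plate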
RGS4 pot – potentiators or activators of RGS4. HEK293 M3R/inducible RGS4, carbachol calcium flux Fluo4; stronger effect = lower value. 310,000 tested, 0.92% active. B-score at 10 µM;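 active = B-score of the integrated calcium signal more than 4 SD below the library mean, with starting fluorescence not abnormally high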;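 also: negative B-score means reduced calcium response which marks RGS4 activation or potentiation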
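Material: M3R-expressing HEK293 line, RGS4 induced by doxycycline | Schedule: Overnight RGS4 induction, 30 min dye load 37 °C, 20 min compound RT | Measured by: Fluo4 fluorescence kinetic imaging of calcium | Read-out: Integrated calcium ratio converted to B score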
RGS4 act valid – RGS4 activation, validation assay; HEK293 M3R/RGS4 inducible, carbachol calcium flux Fluo4; inhibition, % at 10 µM; AID 602282; shares compounds with RGS4 pot; 1,100 tested, 89% active;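 active = inhibition above 3 SD of the buffer control wells, cut at about 41% in these data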;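 also: signal is the integrated peak-minus-minimum Fluo4 fluorescence over baseline ratio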
M3R Ca counter – activity in cells without induced RGS4 expression | shares compounds with RGS4 pot | 1,100 tested, 82% active | inhibition, % at 10 µM | HEK293 M3R non-induced RGS4, Fluo4 calcium flux; after carbachol challenge at its EC90;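 active = inhibition exceeding 3 SD of buffer-only control wells, cut at about 26% in these data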;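 also: percent drop in integrated peak-minus-baseline over baseline Fluo4 ratio after carbachol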
* = called active by the depositor; i = inactive; . = no result shown. This is a sample that favours compounds with a hit; in the whole collection about 3.5% have one here.

SMILES | RGS4 block | MrgX1 antagonist | MrgX1 PAM | MrgX1 agonist | RGS4 pot | RGS4 act valid | M3R Ca counter
CCOc1ccccc1NC(=O)C1CCN(C(=O)C2CC(=O)N(c3ccc(C)cc3)C2)CC1 (centres undefined) | i | i | i | i | i | . | .
Nc1nc2ccc(N3CCOCC3)cc2s1 | . | i | i | i | . | . | .
CC(C)CC1CCCCC1OC(=O)C[N+]1(C)CCCCC1 (centres undefined) | i | i | i | i | -11* | 92* | 87*
CCOc1ccc2[nH]c3c(N4CCc5ccccc5C4)ncnc3c2c1 | i | i | i | i | -8.5* | 94* | 72*
CCN1CCN(CCCNC(=O)c2ccc3c(Cl)c4c(nc3c2)CCCC4)CC1 | i | i | i | i | -8.6* | 82* | 50*
COc1ccc2c(C)cc(N3CCCCCC3)nc2c1 | i | i | i | i | -11* | 92* | 75*
CCCCc1cc(O)c(CCCC)c(O)c1 | i | -11* | i | i | -8* | 92* | 88*
CCOC(=O)C1=C(COC(=O)/C=C/c2ccc(OC)cc2OC)NC(=O)NC1C (centres undefined) | i | i | i | i | i | . | .
Cc1cc(C)cc(NC(=S)Nc2ccc(Cl)c(Cl)c2)c1 | i | i | i | i | i | . | .
Cc1ccc(S(=O)(=O)NCC(=O)OCC(=O)c2ccc(Cl)s2)cc1 | i | i | i | i | i | . | .
CC(C)Cn1c(-c2ccc(F)cc2)n[nH]c1=S | i | i | i | i | -8.5* | 62* | 84*
CCCc1nc2ccccc2c(C(=O)OCC(=O)Nc2cccc(S(=O)(=O)N3CCOCC3)c2)c1CC | i | i | i | i | -8.9* | 92* | 92*
O=C(N/C(=C\c1cccc([N+](=O)[O-])c1)C(=O)N1CCOCC1)c1ccc([N+](=O)[O-])cc1 | i | i | i | i | i | . | .
Cc1ccc(C2N(c3ccccc3)C(=S)N3CCCN23)cc1 (centres undefined) | i | i | i | i | -11* | 94* | 91*
O=C(Nc1cccnc1)c1cc(-c2ccc(Br)cc2)nc2ccccc12 | i | i | i | i | -13* | 92* | 76*
O=C1CCC(c2ccccc2)(C2CCN(Cc3ccccc3)CC2)C(=O)N1 (centres undefined) | i | i | i | i | -7.8* | 94* | 94*
c1ccc2c(c1)[nH]c1c(N3CCN(C4CCCCC4)CC3)ncnc12 | i | i | i | i | -7.8* | 64* | 84*
O=C(NCCOc1ccccc1)c1ccccc1Cl | i | i | i | i | i | . | .
COC(=O)CC(c1ccc(OC)c(OC)c1)c1ccc(OC)c(OC)c1 | i | i | i | i | i | . | .
Cc1ccc(S(=O)(=O)N(C)C)cc1NC(=O)CSc1nc2ccccc2c(=O)n1CC1CCCO1 (centres undefined) | i | i | i | i | i | . | .
CC(=O)NN1C(=O)/C(=C\c2ccc(Cl)cc2)SC1=S | i | i | i | i | -12* | 0 | 0
N#C/C(C(=O)NCc1ccccc1)=C1/N=C(NC(=O)c2ccco2)c2ccccc21 | i | i | i | i | i | . | .
S=c1[nH]nc(-c2ccc(Br)cc2)n1Cc1ccco1 | i | i | i | i | -8* | 93* | 78*
COC(=O)C1=C(C)N(c2ccc(OC)cc2)C(C)=C(C(=O)OC)C1c1ccc(OC)cc1 | i | i | i | i | -9* | 0 | 0
Cc1ccc(OCC(=O)NNC(=O)CCc2ccccc2)c(Br)c1 | i | i | i | i | i | . | .
SMILES | RGS4 block | MrgX1 antagonist | MrgX1 PAM | MrgX1 agonist | RGS4 pot | RGS4 act valid | M3R Ca counter
O=C(CCCOc1ccc(Br)cc1)NCCc1ccc(OC(F)F)cc1 | i | i | i | i | i | . | .
CCN1CCN(c2ncnc3scc(-c4ccc(C)cc4)c23)CC1 | i | i | i | i | i | . | .
COCCNc1nc(SC)nc2sc3c(c12)CCN(C)C3 | i | i | i | i | i | . | .
O=S(=O)(c1cnc[nH]1)N1CCc2ccccc21 | i | i | i | i | i | . | .
Cc1c(C)c2c(OCC(=O)N3CCC[C@H]3C(=O)O)cc3c(c2oc1=O)CCC(C)(C)O3 | i | i | i | i | i | . | .
COC(=O)COc1ccc(S(=O)(=O)N2CCc3ccccc3C2)cc1C | i | i | i | i | i | . | .
CS(=O)(=O)N(CC(=O)N1CCN(c2cccc(Cl)c2)CC1)C1CCCCC1 | i | i | i | i | i | . | .
CN1/C(=C/C=C(C#N)C#N)C(C)(C)c2ccccc21 | i | i | i | i | -7.8* | 88* | 82*
CCOc1cccc(C(=O)NC(=S)Nc2ccc(N3CCN(CC)CC3)cc2)c1 | i | i | i | i | -11* | 92* | 87*
O=C(NC(CO)c1ccccc1)c1ccco1 (centres undefined) | i | i | i | i | i | . | .
CCOC(=O)Cc1nc(-c2cccc(C(F)(F)F)c2)no1 | i | i | i | i | i | . | .
CC(C)c1nc(N2CCN(C(=O)c3ccco3)CC2)c(C#N)c2c1COC(C)(C)C2 | i | i | i | i | -11* | 82* | 42*
O=C1CCCC(O)=C1N=Nc1ccc(C(=O)O)cc1 | i | i | i | i | i | . | .
COc1cc(-c2cc(-c3ccc(N)cc3)[nH]c(=O)c2C#N)cc(OC)c1OC | i | i | i | i | -8* | 0 | 0
CC(C)(C)CC(C)(C)NCC(O)COc1ccc2c(c1)CCC2 (centres undefined) | i | i | i | i | -10* | 92* | 55*
Cc1c(OCC(=O)N(C)C)ccc2c3c(c(=O)oc12)CCCCC3 | i | i | i | i | -7.9* | 64* | 32*
COC(=O)c1ccc(N(CC(=O)NC2CCCC2)C(=O)c2ccc(C)s2)cc1 | i | i | i | i | -8.9* | 0 | 0
O=C(CN1C(=O)C2CC=CCC2C1=O)OCCN1C(=O)c2ccccc2C1=O (centres undefined) | i | i | i | i | i | . | .
CC(=O)N/N=C(\N)c1nonc1N | i | i | i | i | i | . | .
